PGC1a acetyl inh: inhibitors of PGC1a acetylation signal, primary screen, cell-based, U2OS, AlphaScreen, inhibitor mode; AlphaScreen anti-acetyl-lysine; with virally co-expressed GCN5 acetyltransferase; inhibition, % at 15.6 µM; hit rate 0.17% among 350,000;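 active = every replicate shows inhibition of at least 40%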;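 also: 0% = neutral control wells and 100% = positive control wells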
CFTR F508del cor: F508del CFTR correction, initial screen, CFBE line, single point; hit rate 0.36% among 350,000; CFBE cells, YFP halide quenching; stimulated with forskolin plus potentiator P3; % fluorescence drop versus neutral controls; activity (quench increase), % at 7.58 µM; AID 720511, 2013;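 active = mean added fluorescence quench of at least 8% versus neutral control, with both replicates also reaching 8%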;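 also: cells transiently co-express mutant CFTR-F508del with the halide-sensitive YFP; corrector assay measuring rescue of mutant channel to the surface after 24 h compound exposure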
CAL PDZ FP-1: untagged CAL PDZ binding inhibitors, primary screen, biochemical, fluorescence polarization, HTS. purified CAL PDZ, TMR-peptide fluorescence polarization, 1 h. inhibition, % at 24.9 µM. hit rate 0.92% among 300,000. AID 602252, 2012. Golgi-associated PDZ and coiled-coil motif-containing protein (Homo sapiens), Q9HD26;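 active = mean inhibition of at least 30% with at least half of replicates also reaching 30%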;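 also: 0% = DMSO neutral control and 100% = excess unlabeled competitor peptide PRC23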
miR-122 sensor: miR-122 Renilla sensor signal increase in Huh7, primary screen, miR-122 inhibitor project, cell-based, single point, plate reader; activation (reporter increase), % at 12.5 µM; hit rate 0.3% among 340,000; Huh7 miR-122 Renilla luciferase sensor, 48 h; neutral wells = 0, positive control = 100;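 active = mean replicate activation score at least 90 and every replicate individually at or above 90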;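 also: higher luciferase means less miR-122 activity so hits act as miR-122 inhibitors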
CAL PDZ FP-2: CAL PDZ peptide-binding inhibitors, primary screen, biochemical, fluorescence polarization, Cer-tagged CAL PDZ, HTS; Golgi-associated PDZ and coiled-coil motif-containing protein (Homo sapiens), Q9HD26; purified CAL PDZ, TMR-peptide fluorescence polarization, 1 h; inhibition, % at 20 µM; hit rate 0.02% among 330,000; AID 504414, 2011;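 active = highest replicate inhibition of at least 40%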;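 also: plate controls were DMSO neutral control wells for no effect and unlabeled competitor peptide control wells for full effect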
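System: tagged CAL PDZ domain. Schedule: 1 h room-temperature incubation prior to read. Signal: fluorescence polarization (mP). Measure: percent inhibition from loss of millipolarization.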
ARNT TACC3 PPI: disruptors of ARNT/TACC3 protein interaction, primary screen, biochemical, AlphaScreen, single concentration; Transforming acidic coiled-coil-containing protein 3 (Homo sapiens), Q9Y6A5; AlphaScreen His-ARNT PAS-B/GST-TACC3 binding, luminescence; TACC3 fragment carries E629A point mutation; inhibition, % at 9.99 µM; hit rate 0.66% among 390,000;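 active = mean inhibition of replicates at least 50% and at least half of replicates each reaching 50%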;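 also: 0% = complete ARNT plus TACC3 wells and 100% = ARNT alone without TACC3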
ARNT Alpha ctr-1: AlphaScreen signal interference compounds, dose response, artefact control for ARNT-TACC3 interaction inhibitor project, biochemical, luminescence, cherry-pick | shares compounds with ARNT TACC3 PPI | His-ARNT PASB-GST AlphaScreen artifact counter-screen | AC50, µM (series often up to 68 µM), for the others: top-dose activity change, negative = signal decrease | hit rate 50% among 1,200;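 active = every separate test run was called active for a drop in luminescence, with AC50 within twice the top valid dose, actives reach about 71 µM in these data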
ARNT Alpha ctr-2: AlphaScreen signal interference by compounds, dose response, artefact control for ARNT/TACC3 disruptor project, biochemical, dual-tagged ARNT, dry powder | Dual-tagged His-ARNT PASB-GST AlphaScreen artifact counter-screen | hit rate 70% among 45 | AC50, µM | shares compounds with ARNT TACC3 PPI;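 active = luminescence drop, with half-maximal potency fitted within twice the sample's top valid dose, cut at about 70 µM in these data; inactive = the rest, including signal moving the wrong way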
An asterisk follows results filed as active; i = inactive; · = no result shown; + = active, no number; [ ] = remark or other dose. An excerpt weighted towards active compounds, which were near 1.7% of everything screened.

SMILES	PGC1a acetyl inh	CFTR F508del cor	CAL PDZ FP-1	miR-122 sensor	CAL PDZ FP-2	ARNT TACC3 PPI	ARNT Alpha ctr-1	others
COc1cc(-c2nnc(NC(=O)c3ccco3)o2)cc(OC)c1OC	2.1	1.1	0.7	-9.4	-2.7	43.0*	-13.4%
COc1ccc(OC)c(NC(=O)COC(=O)Cn2nnc(-c3ccccc3)n2)c1	3.0	2.7	-4.4	-0.1	-0.1	+	0.7%
O=C(NCCCn1ccnc1)C(=O)NCC1OCCN1S(=O)(=O)c1ccc(F)cc1 (stereo not given)	7.3	-3.1	·	1.1	-0.1	58.0*	31.6µM*
Cc1cc(C(=O)Nc2cccc3c2O[C@H](CN(C)S(=O)(=O)c2cn(C)cn2)[C@H](C)CN([C@H](C)CO)C3=O)n(C)n1	2.5	-1.4	·	-1.6[16.7 µM]	·	-7.2	·
CCOc1ccc(C(=O)NCC(c2cccs2)N2CCOCC2)cc1 (stereo not given)	-1.6	0.9	-2.9	-3.4	-0.5	-5.2	·
C=C1c2cccc(O)c2C(=O)C2C(=O)[C@]3(O)C(=O)C(C(N)=O)C(=O)[C@@H](N(C)C)[C@@H]3[C@@H](O)[C@H]12 (stereo not given in full)	2.4	-2.3	17.3	-4.7	1.2	54.3*	-18.6%
CC(C)NC(=O)N(C)C[C@@H]1Oc2c(NC(=O)C3CC3)cccc2C(=O)N([C@H](C)CO)C[C@H]1C	-11.8	-1.2	·	5.3[16.7 µM]	·	-6.0	·
C[C@@H]1CN([C@H](C)CO)C(=O)c2cc(Br)cnc2O[C@H]1CN(C)C(=O)c1ccccn1	1.4	-1.7	·	-5.3[16.7 µM]	·	-1.4	·
CCC(=O)N1CCc2cc(OC)c(OC)cc2C1COc1ccc(C(=O)OC)cc1 (stereo not given)	-80.3	·	4.0	-0.4	-1.2	7.5	·
CC(C)(C)c1ccc(OCCNC(=O)c2ncn[nH]2)cc1	5.7	·	2.7	1.0	-2.3	76.8*	-15.6%
O=C(C1CC1)N1CCc2cc(Br)cc(S(=O)(=O)NCc3ccccn3)c21	10.1	·	-5.0	25.5	-0.1	51.8*	5.4%
O=C(N[C@@H]1CC[C@H](CCn2cc(-c3ccccn3)nn2)O[C@@H]1CO)c1ccncc1	6.0	-0.8	·	·	·	65.8*	32.6µM*
COc1ccccc1CN(C)C(=O)c1cnc(C)cn1	-4.0	2.9	-1.2	8.2	0.4	-27.3	·
COc1ccc(O)c(/C=N\NC(=O)CCn2nnc3ccccc32)c1	-4.3	·	-1.4	-15.6	-0.6	50.6*	-8.0%
CCN(CC)C(=O)c1sc2nc(-c3ccncc3)[nH]c(=O)c2c1C	-0.4	·	-3.6	-2.1	0.0	·	·
FC(F)(F)c1cc(-c2nn[nH]n2)cc(C(F)(F)F)c1	·	·	·	·	·	·	·	ARNT Alpha ctr-2=i
C[C@H]1CN([C@@H](C)CO)S(=O)(=O)c2ccc(C#CC3CC3)cc2O[C@@H]1CN(C)C(=O)c1cnccn1	-3.5	-0.7	·	-20.5[16.7 µM]	·	6.6	·
COc1ccc(S(=O)(=O)N2CCOC2CNC(=O)C(=O)NCCCn2ccnc2)cc1OC (stereo not given)	-4.8	0.6	·	2.4	-0.9	59.3*	-23.4%
Cc1ccc(COC(=O)c2nn(C)c(=O)c3ccccc23)cc1	3.9	3.3	-0.7	·	0.3	-2.8	·
C/C=C/c1cnc2c(c1)C(=O)N([C@@H](C)CO)C[C@H](C)[C@H](CN(C)C(=O)C1CCCCC1)O2	-5.1	-5.9	·	8.5[16.7 µM]	·	-7.6	·
Cc1cccc(NC(=O)CSc2ccc(-c3ccccn3)nn2)c1C	3.0	0.8	-2.5	·	-0.5	54.9*	30.4µM*	ARNT Alpha ctr-2=22.8*
O=S(=O)(N[C@@H]1CC[C@H](CCn2cc(-c3ccccn3)nn2)O[C@H]1CO)c1cccc(F)c1	-6.3	-1.5	·	·	·	83.7*	44.5µM*
CCCNC(=O)N1CC2(CN(CC3CC3)C2)c2c(n(C)c3cc(OC)ccc23)[C@H]1CO	·	2.5	·	·	·	·	·
CN1CCN(C(=O)c2cc(-c3ccccc3)on2)CC1	12.0	·	0.7	-0.8	-1.6	-4.0	2.6%[38 µM]
O=C(N[C@H]1CC[C@@H](CCn2cc(C3CCCC3)nn2)O[C@@H]1CO)c1cccnc1	7.8	-1.3	·	·	·	·	·
SMILES	PGC1a acetyl inh	CFTR F508del cor	CAL PDZ FP-1	miR-122 sensor	CAL PDZ FP-2	ARNT TACC3 PPI	ARNT Alpha ctr-1	others
Cc1noc(C)c1NC(=O)N(C)C[C@H]1Oc2c(NS(=O)(=O)c3cccs3)cccc2C(=O)N([C@@H](C)CO)C[C@H]1C	5.7	3.6	·	-2.5[16.7 µM]	·	-3.7	·
FC(F)(F)c1cnc(C(c2ccccn2)c2ncn[nH]2)c(Cl)c1 (stereo not given)	2.4	-1.5	-4.8	·	·	62.0*	58.1µM*
COc1ccc(S(=O)(=O)N2CCCOC2CNC(=O)C(=O)NCCCn2ccnc2)cc1OC (stereo not given)	·	0.1	-8.9	·	-0.2	40.3*	-11.2%
O=C(Nc1nc(-c2ccccn2)cs1)c1ccc(S(=O)(=O)N2CCOCC2)cc1	·	·	·	·	·	·	·	ARNT Alpha ctr-2=6.52*
CO[C@H]1CN(C)C(=O)c2cc(NS(=O)(=O)CC(F)(F)F)ccc2OC[C@H](C)N(Cc2cccnc2)C[C@@H]1C	-4.4	-3.2	·	·	·	+	-4.9%[42 µM]
C[C@@H]1CN([C@@H](C)CO)C(=O)c2cccc(NC(=O)c3ccc(-c4nccs4)cc3)c2O[C@H]1CN(C)Cc1ccc(C(F)(F)F)cc1	9.6	-2.0	·	-1.5[16.7 µM]	·	·	·
C[C@H](CO)N1C[C@H](C)[C@H](CN(C)Cc2cccnc2)Oc2cc(C#CCN(C)C)ccc2S1(=O)=O	4.8	-4.0	·	-2.1[16.7 µM]	·	+	-7.2%[42 µM]
c1ccc(C2=Nn3c(nnc3-c3ccccn3)SC2)cc1	4.0	·	-3.0	2.0	-0.4	60.9*	-9.0%
Cc1oc(C(=O)O)cc1COc1cccc2cccnc12	-3.2	·	-4.5	0.6	-0.7	58.8*	-22.2%
COC1OC2COC(c3ccccc3)OC2C2OC(c3ccccc3)OC12 (stereo not given)	·	1.9	·	-7.3	·	·	·
